We go through 15 molecules from ChEMBL document CHEMBL1126035, “Selective beta 3-adrenergic agonists of brown adipose tissue and thermogenesis. 1. [4-[2-[(2-Hydroxy-3-phenoxypropyl)amino]ethoxy]phenoxy]acetates” (1992).

The source made the active and inactive calls. The calls are words filed in the database; no cut-off is given here.

Assay [1] is described as follows: Ratio of the dose (D500,peroral administration) elevating the rat heart rate to 500 bpm to the GDP ED50. The class given is functional. The procedure, abridged:
(§1)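 Rats held at 29 °C for 2 weeks, groups of six dosed (sc or po) at the BAT GDP ED50, then at rising multiples of it. Heart rate read 15–30 min after dosing until ≥500 bpm, giving D500; vehicle control group of six. Index = D500 divided by GDP-binding ED50 from cold-adapted rats.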

For assay [2], the target named is Beta-3 adrenergic receptor (Rattus norvegicus) (UniProt P26255). The assay is described as follows: Inhibition of beta-3 adrenergic receptor GDP binding in rat brown adipose tissue on oral administration relative to isoprenaline. It counts as tissue-based. The procedure, abridged:
(§2)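 Rats cold-adapted at 4 °C for 4 days, then kept at 23 °C for 2 days; next day dosed sc or po in 0.45% aqueous NaCl/0.25% w/v Polysorbate 80, 0.1–10 mg kg-1, n=6 per group. Interscapular BAT taken 1 h later, mitochondria by differential centrifugation, GDP binding measured. Expressed relative to isoprenaline sulfate 1 mg kg-1; ED50 by linear regression.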

Assay [3] shares this target. Briefly: Dose necessary to produce 50% of the isoprenaline effect to inhibit GDP binding to beta-3 adrenergic receptor in brown adipose tissue(BAT mitochondria) of rats after subcutaneous administration; not active. In outline:
as §2

Assay [4] can be described thus: Ratio of the dose (D500,subcutaneous administration) elevating the rat heart rate to 500 bpm to the GDP ED50. It counts as functional. The procedure, abridged:
as §1

Chain of Beta-3 adrenergic receptor (Rattus norvegicus) (P26255 whole entry): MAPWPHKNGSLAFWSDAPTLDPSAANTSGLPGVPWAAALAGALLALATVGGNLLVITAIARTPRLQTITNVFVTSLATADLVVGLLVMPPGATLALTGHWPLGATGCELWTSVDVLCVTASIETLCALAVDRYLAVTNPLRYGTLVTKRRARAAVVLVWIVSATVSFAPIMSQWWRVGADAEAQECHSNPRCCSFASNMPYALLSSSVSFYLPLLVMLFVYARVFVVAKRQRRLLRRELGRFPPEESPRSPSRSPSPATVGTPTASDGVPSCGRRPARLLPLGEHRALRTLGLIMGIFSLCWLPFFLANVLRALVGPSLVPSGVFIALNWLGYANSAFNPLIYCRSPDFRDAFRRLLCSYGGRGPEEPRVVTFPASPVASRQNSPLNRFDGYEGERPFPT

With `CCOC(=O)COc1ccc(OCCNCC(O)COc2ccccc2)cc1` (centres undefined), the SI in assay [1] was > 100.

`CC(C)(C)OC(=O)COc1ccc(OCCNCC(O)COc2ccccc2)cc1` (centres undefined) showed a 50% effective dose (ED50) in assay [2] of 0.25 mg/kg. Besides, the SI in assay [1] was > 100. The corresponding values for `O=C(O)COc1ccc(OCCNCC(O)COc2ccccc2)cc1` (centres undefined) are 3.5 mg/kg and > 62. The corresponding values for `COC(=O)COc1cccc(OCCNCC(O)COc2ccccc2)c1` (centres undefined) are 5.28 mg/kg and > 10.

For `Cl.O=C(O)COc1ccc(OCCNC[C@H](O)COc2ccccc2)cc1`, in assay [2], the ED50 was 0.45 mg/kg. Besides, the SI in assay [1] was > 22. The corresponding values for `COC(=O)COc1ccc(CC(C)NCC(O)c2cccc(Cl)c2)cc1` (centres undefined) are 0.007 mg/kg and > 100. Consider `COC(=O)COc1cccc(OCCNCC(O)COc2ccccc2F)c1.Cl` (centres undefined), for which, in assay [1], the SI is > 10. `COC(=O)COc1ccc(OCCNCC(O)COc2ccccc2)cc1` (centres undefined) had an ED50 in assay [2] of 0.12 mg/kg. Moreover, the SI in assay [1] was > 100. Turning to `COC(=O)COc1ccc(C(=O)NCCNCC(O)COc2ccccc2)cc1` (centres undefined), in assay [3], the ED50 result was “inactive”.

As to `COC(=O)COc1ccc(OCC(C)NCC(O)COc2ccccc2)cc1.O` (centres undefined), the SI in assay [1] was > 10. Turning to `COC(=O)COc1ccc(CCNCC(O)COc2ccccc2)cc1` (centres undefined), in assay [2], the ED50 was 0.078 mg/kg. Further, the SI in assay [1] was > 100.

In the case of `CC(C)NC[C@H](O)COc1ccc(O)cc1` [PRENALTEROL], the SI in assay [4] is < 1. On to `COC(=O)c1ccc(CC(C)NCC(O)c2ccccc2)cc1` (centres undefined), for which the ED50 in assay [2] stood at 0.94 mg/kg. In addition, the SI in assay [1] was > 10.

Turning to `COC(=O)COc1ccc(OCCNCC(O)COc2ccccc2F)cc1.Cl` (centres undefined), the ED50 in assay [2] was found to be 0.54 mg/kg. Moreover, the SI in assay [1] is > 100. Regarding `CC(C)OC(=O)COc1ccc(OCCNCC(O)COc2ccccc2)cc1` (centres undefined), the SI in assay [1] is > 10.

The term ED50 denotes the dose that gives a 50% effect, or the effect in half of the subjects.
